Test results as given in the RNAGym collection of RNA variant scans (doi:10.1126/science.aae0568).
Fewer inactive variants are shown than the library holds.

B1: tRNA (parent)
chain: GUUCCGUUGGCGUAAUGGUAACGCGUCUCCCUCCUAAGGAGAAGACUGCGGGUUCGAGUCCCGUACGGAACG

Variants of: B1
Experiment: yeast fitness relative to wild type (ratio to wild type); higher = fitter; tRNA-Arg(CCU), competitive growth, 37 C, YPD
How it was run: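 Changes in genotype frequencies gave Darwinian fitness relative to wild type. Frequencies were read by 100-nucleotide paired-end sequencing of gene amplicons before and after pooled Saccharomyces cerevisiae strains, carrying tRNA-Arg(CCU) gene variants at the native locus, were competed in YPD at 37°C for 24 hours in six replicates. A genotype was kept only with ≥ 100 starting reads, and estimates < 0.5 were set to 0.5.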

Variant	yeast fitness
U32C A36C	0.756
C31U A42G C55U	0.511
C31G A40G G52C	≤ 0.5
C30G C34U A42U G68A	≤ 0.5
U32C U35C C49U	0.659
U32A C66A	0.614
C31U C61U A70U	0.696
C30U A65C	0.841
C30G A70U	0.58
C30U A40U A70C	0.56
C30G A57G G68U	≤ 0.5
C31A A57U	0.626
C30U G41C A45U	≤ 0.5
C31U A40C G56C	≤ 0.5
U32C A37C G38A G63A	0.533
U32C G52A	0.76
C31A C33G A36U C60U U64G A65U A69C	≤ 0.5
C30U U32A A36U A37U C62U	≤ 0.5
U32G C33A U47A	≤ 0.5
U32A G63C	0.626
U32A G63A	0.748

Variant	yeast fitness
U32A G68C	0.721
C30G C34G U35A G68A	≤ 0.5
C31A G44C C60G	≤ 0.5
C30U A40C U59C A65G	≤ 0.5
U32A U64G	0.751
C31G A36U	0.615
U32A A42C	0.817
C31U G52A	0.871
C30U C31U C34A	0.601
C31A G38A	0.792
C30U C31G C34G C66A	≤ 0.5
U32G C33G A70U	0.543
C31U G41U G56A	0.686
U32A C61G C66G	0.576
C30A U59G	0.775
C31A C34U U54C A69C	≤ 0.5
C30U A45U A69U	0.797
C30U A45U A69G	0.566
U32C U35C A37U G52A C66A	0.719
U32C C46U G50A G56C C62A C66U	≤ 0.5
U32A C55A C61U	0.536

Variant	yeast fitness
C30G C46A U47G C49A G52A G58C U64G A65G	0.528
U32C C61G A69C	≤ 0.5
C30U A37C C60U	0.548
C30G A40C A42G	≤ 0.5
C31U A42G	0.73
C31U G41U	1.03
C30G A37C C46G A69C	0.571
U32C G38C A69U	0.531
C31G A42U C62U	0.742
C30U U32A	0.883
C30U U35C A37G C55A A65G	≤ 0.5
C30G A69C A70G	≤ 0.5
C31U A37C	0.761
C31G U35A G56A G63A	≤ 0.5
U32C C46U	0.862
C30G C33G A42G C49U C61U	0.663
C30U C46G C49U	0.641
C30U A69C	0.773
C30U A69G	0.947
C30U A69U	0.879
C31G G58A C61A	0.708

Variant	yeast fitness
C31A C62A C66G	≤ 0.5
C31A G51C C55G A57U C66U	0.564
U32C A69C	0.943
C30G C33G A36C A37U A43U	≤ 0.5
C31U A43C U54C	0.596
C31U G44C U64C	0.559
C31U A43C A69C	0.902
C31U U53A G68A	0.515
C31A A43U C61A	≤ 0.5
C31G C34U A40C G41A	≤ 0.5
U32A U64A G67A	≤ 0.5
C30A U35C U59C G63A	0.584
C31A U35C G41A A57G	≤ 0.5
C30G C60A C66U	0.551
C31G C49G C62U G67C G68A	0.539
U32G A37U U64C	≤ 0.5
C31U C55G C62U	≤ 0.5
U32A U54C	0.629
U32C A42U G48C	0.567
U32A G39A U54A	≤ 0.5
C31U U32G C33G G58C	≤ 0.5
